Laboratory results published in ChEMBL document CHEMBL4382285, “Discovery of Novel Retigabine Derivatives as Potent KCNQ4 and KCNQ5 Channel Agonists with Improved Specificity” (ACS Med Chem Lett, 2019).

Biological target: Potassium voltage-gated channel subfamily KQT member 5 (Homo sapiens, UniProt Q9NR82)
Assay: Activity at human KCNQ5 expressed in CHOK1 cells assessed as ratio of amplitude of outward current in presence of test compound to amplitude of outward current in absence of test compound at 10 uM at -10 mV by whole cell patch clamp assay
Format: cell-based
Procedure, shortened: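 CHO-K1 cells expressing the channel, whole-cell voltage clamp, compound at 10 μM. Read-out is the outward current ratio I/I0 with and without compound, taken at −10 mV. I/I0 > 1 counts as activation and < 1 as inhibition. More than four cells per compound.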

Potassium voltage-gated channel subfamily KQT member 5, sequence (Q9NR82 whole entry): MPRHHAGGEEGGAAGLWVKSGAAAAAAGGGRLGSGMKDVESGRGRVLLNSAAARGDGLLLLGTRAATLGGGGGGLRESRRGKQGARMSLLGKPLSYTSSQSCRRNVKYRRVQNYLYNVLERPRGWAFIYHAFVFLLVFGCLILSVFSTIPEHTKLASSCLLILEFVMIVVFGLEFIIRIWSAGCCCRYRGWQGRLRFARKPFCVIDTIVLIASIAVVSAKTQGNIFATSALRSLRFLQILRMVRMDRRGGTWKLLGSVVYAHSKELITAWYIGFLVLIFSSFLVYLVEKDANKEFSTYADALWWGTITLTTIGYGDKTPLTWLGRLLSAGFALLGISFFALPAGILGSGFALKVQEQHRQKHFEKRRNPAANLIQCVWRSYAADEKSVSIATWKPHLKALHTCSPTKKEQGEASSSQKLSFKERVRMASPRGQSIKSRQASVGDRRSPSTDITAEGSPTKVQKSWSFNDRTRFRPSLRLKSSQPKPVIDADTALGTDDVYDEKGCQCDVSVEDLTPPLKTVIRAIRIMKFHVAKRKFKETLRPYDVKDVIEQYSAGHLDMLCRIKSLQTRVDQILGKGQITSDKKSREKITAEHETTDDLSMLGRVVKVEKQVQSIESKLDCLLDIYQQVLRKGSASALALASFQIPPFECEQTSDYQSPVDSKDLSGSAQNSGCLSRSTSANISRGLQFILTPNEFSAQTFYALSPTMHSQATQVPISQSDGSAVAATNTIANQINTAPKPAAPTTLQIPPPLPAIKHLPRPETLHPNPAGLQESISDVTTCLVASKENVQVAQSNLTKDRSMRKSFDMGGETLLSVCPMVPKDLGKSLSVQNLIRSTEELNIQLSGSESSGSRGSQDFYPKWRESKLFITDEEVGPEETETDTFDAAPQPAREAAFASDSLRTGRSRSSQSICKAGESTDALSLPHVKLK

How did the Ratio turn out when `C#CCN(Cc1ccc(F)cc1)c1ccc(NC(=O)OCC)c(NC(=O)OCC)c1` was run?
The Ratio was 3.2.
